In ChEMBL document CHEMBL1155454, “The pthaladyns: GTP competitive inhibitors of dynamin I and II GTPase derived from virtual screening” (J Med Chem, 2010) one finds inhibition, IC50 and Activity data, which are given here for 31 compounds.

For assay [1], the species on record is Ovis aries. Nature of the assay: Inhibition of sheep brain dynamin 1 at 400 uM after 30 mins by malachite green method. The procedure, abridged:
(§1)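 Enzyme was endogenous dynamin I purified from sheep brain. GTPase activity was read by malachite green phosphate detection, with dynamin and lipid levels set for adequate optical response. Inhibition was also scored at single concentrations of 300 or 400 μM.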

Assay [2] in a line: Inhibition of sheep brain dynamin 1 after 30 mins by malachite green method. Also on record: species or system Ovis aries. The procedure, abridged:
as §1

For assay [3], the target named is T1, Dynamin-2 (Homo sapiens, UniProt P50570).
T1 sequence (P50570 whole entry): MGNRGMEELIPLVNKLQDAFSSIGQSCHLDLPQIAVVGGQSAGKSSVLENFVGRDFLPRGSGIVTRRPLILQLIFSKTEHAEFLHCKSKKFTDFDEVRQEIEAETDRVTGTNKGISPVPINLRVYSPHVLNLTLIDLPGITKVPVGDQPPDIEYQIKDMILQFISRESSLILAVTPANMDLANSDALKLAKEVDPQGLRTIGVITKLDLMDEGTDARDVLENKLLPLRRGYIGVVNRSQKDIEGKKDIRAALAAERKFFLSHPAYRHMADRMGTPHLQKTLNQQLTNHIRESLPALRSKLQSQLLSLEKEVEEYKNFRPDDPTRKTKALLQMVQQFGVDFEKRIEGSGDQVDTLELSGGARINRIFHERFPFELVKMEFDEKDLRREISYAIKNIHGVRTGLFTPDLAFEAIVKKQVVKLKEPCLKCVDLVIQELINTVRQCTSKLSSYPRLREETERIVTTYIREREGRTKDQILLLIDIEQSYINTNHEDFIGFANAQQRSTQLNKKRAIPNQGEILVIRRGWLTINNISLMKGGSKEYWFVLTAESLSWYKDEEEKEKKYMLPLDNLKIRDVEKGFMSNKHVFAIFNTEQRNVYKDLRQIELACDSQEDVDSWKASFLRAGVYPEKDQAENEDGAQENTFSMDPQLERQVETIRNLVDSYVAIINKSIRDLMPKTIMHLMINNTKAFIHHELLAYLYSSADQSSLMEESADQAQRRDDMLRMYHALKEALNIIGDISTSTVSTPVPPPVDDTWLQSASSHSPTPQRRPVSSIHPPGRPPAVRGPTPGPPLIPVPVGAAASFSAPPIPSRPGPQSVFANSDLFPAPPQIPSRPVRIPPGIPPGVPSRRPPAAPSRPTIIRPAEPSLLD
The experiment in a line: Inhibition of dynamin 2-mediated receptor-induced endocytosis in human U2OS cells assessed as uptake of Tf-TxR dye after 30 mins by automated acquisition and analysis system. It counts as cell-based.

In assay [4] the target is T1, Dynamin-2. The experiment in a line: Inhibition of recombinant dynamin 2 expressed in Sf9 cells after 30 mins by malachite green method.
The target of a further assay is T2, Dynamin-1 (Rattus norvegicus, UniProt P21575).
T2 sequence (P21575 whole entry): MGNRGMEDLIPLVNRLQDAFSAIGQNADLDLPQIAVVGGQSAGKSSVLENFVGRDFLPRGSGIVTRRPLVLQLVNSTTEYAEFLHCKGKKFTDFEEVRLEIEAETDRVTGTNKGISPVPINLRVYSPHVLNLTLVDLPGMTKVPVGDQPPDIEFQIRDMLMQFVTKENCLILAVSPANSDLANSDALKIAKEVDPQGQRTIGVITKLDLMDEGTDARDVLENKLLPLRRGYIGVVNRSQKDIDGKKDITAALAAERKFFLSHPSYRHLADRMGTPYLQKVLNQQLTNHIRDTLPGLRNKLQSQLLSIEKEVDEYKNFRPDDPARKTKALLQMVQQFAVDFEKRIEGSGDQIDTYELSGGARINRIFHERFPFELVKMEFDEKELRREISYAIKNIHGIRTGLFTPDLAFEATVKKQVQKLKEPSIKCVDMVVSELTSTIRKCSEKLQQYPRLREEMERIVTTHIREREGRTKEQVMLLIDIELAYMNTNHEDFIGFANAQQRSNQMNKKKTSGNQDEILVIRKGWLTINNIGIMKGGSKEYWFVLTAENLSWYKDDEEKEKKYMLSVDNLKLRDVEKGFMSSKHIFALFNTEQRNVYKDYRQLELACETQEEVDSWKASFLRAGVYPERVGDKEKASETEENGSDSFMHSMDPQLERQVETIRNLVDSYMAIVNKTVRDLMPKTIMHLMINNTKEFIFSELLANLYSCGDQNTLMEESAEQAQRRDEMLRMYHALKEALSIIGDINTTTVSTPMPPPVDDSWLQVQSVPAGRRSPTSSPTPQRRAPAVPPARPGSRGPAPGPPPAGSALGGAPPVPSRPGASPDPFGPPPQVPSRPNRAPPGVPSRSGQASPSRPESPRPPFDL
Nature of the assay: Inhibition of dynamin 1-mediated synaptic vesicle endocytosis in Sprague-Dawley rat synaptosomes assessed as uptake of FM 4-64 dye after 30 mins by automated acquisition and analysis system. The format is subcellular, Brain. The method in brief: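 Rat brain nerve terminals (isolated synaptosomes) used for synaptic vesicle endocytosis. Endocytosis was tracked as change in uptake of the styryl dye FM4-64, an endocytic marker.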

The species named for assay [5] is Ovis aries. The experiment in a line: Competitive inhibition of dynamin 1 from sheep brain at 14 to 19 uM by Lineweaver-Burke plot. The method in brief: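 Dynamin I GTPase purified from sheep brain, read by malachite green phosphate release. Michaelis-Menten kinetics with inhibitor at 14, 15, 16, 17, 18 and 19 μM and Mg2+·GTP substrate at 60-200 μM. Double-reciprocal (Lineweaver-Burke) plot of reaction velocity against substrate. Four independent experiments, each in triplicate; mean ± SEM.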

Assay [6] is filed under the species Ovis aries. The experiment in a line: Inhibition of sheep brain dynamin 1 at 300 uM after 30 mins by malachite green method. The procedure, abridged: as §1

Activity calls are given as the source filed them. The rule behind the calls is not given here.

As for `O=C(Nc1cc(Cl)ccc1C(=O)O)c1ccc2c(c1)C(=O)N(c1ccccc1CO)C2=O`, the inhibition (commonly the change of the read-out against control, counted positive when it falls) in the assay filed under Ovis aries [1] is “inactive”. Still for that read-out and setting: for `O=C(Nc1cc(Cl)ccc1C(=O)O)c1ccc2c(c1)C(=O)N(CCc1ccccc1)C2=O` the value was “inactive”. Regarding `O=C(O)CCc1ccc(N2C(=O)c3ccc(C(=O)Nc4cc(Cl)ccc4C(=O)O)cc3C2=O)cc1`, it took 104 µM to reach half-maximal inhibition in assay [2] (IC50). For the compound `Nc1ccccc1N1C(=O)c2ccc(C(=O)Nc3cc(Cl)ccc3C(=O)O)cc2C1=O`, the IC50 – broadly, the concentration that gives 50% inhibition – in assay [2] turned out to be 311 µM. As to `COc1ccc(CN2C(=O)c3ccc(C(=O)Nc4cc(Cl)ccc4C(=O)O)cc3C2=O)cc1`, the inhibition result in the assay listed under Ovis aries [1] is “inactive”. `Nc1cccc(N2C(=O)c3ccc(C(=O)Nc4cc(Cl)ccc4C(=O)O)cc3C2=O)c1` yielded an IC50 in assay [2] of 94 µM.

In turn, `O=C(Nc1cc(Cl)ccc1C(=O)O)c1ccc2c(c1)C(=O)N(c1ccccc1C(=O)O)C2=O` had an IC50 in assay [2] of 184 µM. As for `O=C(Nc1cc(Cl)ccc1C(=O)O)c1ccc2c(c1)C(=O)N(c1cccc(CO)c1)C2=O`, the IC50 in assay [2] was determined as 111 µM. As to `O=C(Nc1cc(Cl)ccc1C(=O)O)c1ccc2c(c1)C(=O)N(Cc1cccnc1)C2=O`, half-maximal inhibition in assay [2] (IC50) was put at 84 µM.

`O=C(Nc1cc(Cl)ccc1C(=O)O)c1ccc2c(c1)C(=O)N(C1CCCc3ccccc31)C2=O` (centres undefined): the inhibition entry in the assay filed under Ovis aries [1] was “inactive”.

For `O=C(Nc1cc(Cl)ccc1C(=O)O)c1ccc2c(c1)C(=O)N(Cc1ccccc1)C2=O`, in the assay listed under Ovis aries [1], the inhibition result was “inactive”. Turning to `O=C(Nc1cc(Cl)ccc1C(=O)O)c1ccc2c(c1)C(=O)N(c1cccc(O)c1)C2=O`, the inhibition result in the assay listed under Ovis aries [1] is “inactive”.

For `Nc1ccc(N2C(=O)c3ccc(C(=O)Nc4cc(Cl)ccc4C(=O)O)cc3C2=O)cc1`, in the assay listed under Ovis aries [1], the inhibition result is “inactive”. Still for that read-out and setting: for `O=C(Nc1cc(Cl)ccc1C(=O)O)c1ccc2c(c1)C(=O)N(c1cccc3ccccc13)C2=O` the value was “inactive”. On to `COc1ccc(N2C(=O)c3ccc(C(=O)Nc4cc(Cl)ccc4C(=O)O)cc3C2=O)cc1`, for which, in assay [2], the 50% inhibitory concentration (IC50) worked out at 78 µM. `COc1cccc(N2C(=O)c3ccc(C(=O)Nc4cc(Cl)ccc4C(=O)O)cc3C2=O)c1`: in the assay filed under Ovis aries [1], the inhibition result is “inactive”. The same measure, in the same setting: with `CSc1ccc(N2C(=O)c3ccc(C(=O)Nc4cc(Cl)ccc4C(=O)O)cc3C2=O)cc1` the entry was “inactive”. For `Cc1cccc(C)c1N1C(=O)c2ccc(C(=O)Nc3cc(Cl)ccc3C(=O)O)cc2C1=O`, in the assay filed under Ovis aries [1], the inhibition result is “inactive”.

In the case of `O=C(Nc1cc(Cl)ccc1C(=O)O)c1ccc2c(c1)C(=O)N(CCCCc1ccccc1)C2=O`, the inhibition result in the assay listed under Ovis aries [1] was “inactive”. As for `CC(C)(C)c1ccc(N2C(=O)c3ccc(C(=O)Nc4cc(Cl)ccc4C(=O)O)cc3C2=O)cc1`, half-maximal inhibition in assay [2] (IC50) required 112 µM. For `O=C(O)c1ccc(N2C(=O)c3ccc(C(=O)Nc4cc(Cl)ccc4C(=O)O)cc3C2=O)cc1`, in assay [2], the IC50 came to 95 µM. `O=C(Nc1cc(Cl)ccc1C(=O)O)c1ccc2c(c1)C(=O)N(c1ccccc1-c1ccccc1)C2=O` registered an IC50 in assay [2] above 400 µM. Moreover, the inhibition in the assay listed under Ovis aries [1] came out at 40%. `O=C(O)Cc1ccc(N2C(=O)c3ccc(C(=O)Nc4cc(Cl)ccc4C(=O)O)cc3C2=O)cc1` showed an IC50 in assay [2] of 95.5 µM. Same read-out and setting: for `O=C(Nc1cc(Cl)ccc1C(=O)O)c1ccc2c(c1)C(=O)N(c1ccc(C(=O)O)c(O)c1)C2=O` the value was 267 µM.

As to `O=C(Nc1cc(Cl)ccc1C(=O)O)c1ccc2c(c1)C(=O)N(c1ccc(O)cc1)C2=O`, the IC50 result on Dynamin-2 [3] is “Not Active”; on Dynamin-2 [4], 114 µM; in assay [2], 39.8 µM; on Dynamin-1, “Not Active”.

The compound `O=C(Nc1cc(Cl)ccc1C(=O)O)c1ccc2c(c1)C(=O)N(c1ccc([N+](=O)[O-])cc1)C2=O` came in with an IC50 in assay [2] of 16.6 µM. `O=C(Nc1cc(Cl)ccc1C(=O)O)c1ccc2c(c1)C(=O)N(c1cccc([N+](=O)[O-])c1)C2=O`: the 50% inhibitory concentration (IC50) in assay [2] is 17.4 µM; on Dynamin-1 (read-out: IC50), 12.9 µM. Further, the result in the assay filed under Ovis aries [5] was Active. Regarding `O=C(Nc1cc(Cl)ccc1C(=O)O)c1ccc2c(c1)C(=O)N(c1ccccc1)C2=O`, in the assay listed under Ovis aries [1], the inhibition result is “inactive”. For the compound `O=C(Nc1cc(Cl)ccc1C(=O)O)c1ccc2c(c1)C(=O)N(c1ccccc1O)C2=O`, the 50% inhibitory concentration (IC50) in assay [2] came to 61 µM; at Dynamin-1 (read-out: IC50), 119 µM. The like results for `O=C(Nc1cc(Cl)ccc1C(=O)O)c1ccc2c(c1)C(=O)N(c1ccc(CO)cc1)C2=O` were, in that order, 4.58 µM and 690 µM. Consider `CCOC(=O)c1ccc(N2C(=O)c3ccc(C(=O)Nc4cc(Cl)ccc4C(=O)O)cc3C2=O)cc1`, for which, in the assay listed under Ovis aries [6], the inhibition turned out to be 50%.
